How the values were obtained:
cholesterol absorption = details: rat model; cited from earlier work
[1] = Steady-state plasma pharmacokinetics of free and total ezetimibe; assay type: in vivo, human
Outline: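 Ezetimibe 10 mg was given orally once daily for 10 days, alone or with rosuvastatin 20 mg, fasted, in a crossover. EDTA plasma was sampled 0–72 h after the day-10 dose. LC-MS/MS (ezetimibe-d4 internal standard) measured free and total (free plus glucuronide) ezetimibe; LLOQ was 0.2 and 0.5 ng/mL. Analysis was non-compartmental on actual times, with t1/2 as ln(2)/λz. Log-transformed Cmax,ss and AUCτ,ss were compared by ANOVA as geometric mean ratios with 90% CI.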

[2] = single-dose 20 mg ezetimibe; cited from earlier work
[3] = healthy subjects, 7 day-dosing, coadministration with rosuvastatin; cited from earlier work
LDL-C [4] = details: ezetimibe administered with atorvastatin; cited from earlier work
[5] = Tolerability: adverse events in healthy male volunteers; assay type: in vivo, human; details: multiple oral doses over 10 days, healthy male subjects
Outline: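 Healthy Korean men took the single or combined drugs once daily for 10 days in a 3-period crossover. Monitoring ran throughout and covered vital signs, 12-lead ECG, hematology, blood chemistry, urinalysis and physical examinations. AEs were recorded by symptom, duration, intensity, drug relationship, outcome and seriousness. Counts are subjects (events); frequencies were compared by Fisher's exact test.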

LDL-C [6] = details: volunteers with hypercholesterolemia, n=8 per group, ezetimibe 10 mg; cited from earlier work
plasma cholesterol = details: in humans; cited from earlier work

| Compound | cholesterol absorption inhibiting activity (relative potency) (cholesterol absorption) | amount of free ezetimibe in the body ([1]; relative to conjugate/total ezetimibe) [%] | 90% CI of geometric mean ratio for Cmax,ss of free ezetimibe ([1]; single versus combination treatment, exception to 0.80–1.25) | AEs and physical examinations [2] | Cmax,ss of free ezetimibe [2] [ng/mL] | 90% CI of AUCmax,ss ratio of free ezetimibe on coadministration [3] | 90% CI of Cmax,ss ratio of free ezetimibe on coadministration [3] | additional reductions in LDL-C levels (LDL-C [4]) | tolerability [5] | subjects achieving a 35%–50% reduction of LDL-C (LDL-C [6]) | reduction of plasma cholesterol (plasma cholesterol) |
| --- | --- | --- | --- | --- | --- | --- | --- | --- | --- | --- | --- |
| O=C(O)[C@H]1O[C@@H](Oc2ccc([C@@H]3[C@@H](CC[C@H](O)c4ccc(F)cc4)C(=O)N3c3ccc(F)cc3)cc2)[C@H](O)[C@@H](O)[C@@H]1O [ezetimibe glucuronide] | more potent than ezetimibe | – | – | – | – | – | – | – | – | – | – |
| O=C1[C@H](CC[C@H](O)c2ccc(F)cc2)[C@@H](c2ccc(O)cc2)N1c1ccc(F)cc1 [Ezetimibe] | – | < 8 | 1.038–1.346 | no AEs or clinically significant changes | 5.2 | 1.094–1.341 | 0.994–1.285 | 12%–19% | well tolerated | 1 of 8 | 15%–20% |
| CC(C)c1nc(N(C)S(C)(=O)=O)nc(-c2ccc(F)cc2)c1/C=C/[C@@H](O)C[C@@H](O)CC(=O)O [Rosuvastatin] | – | – | – | – | – | – | – | – | well tolerated | – | – |

Reference: paper PMC5903480 (Drug Design, Development and Therapy, 2018)
